Screens as filed in PubChem BioAssay.
Sampled rows, rich in hits. Any-hit rate of the full collection: about 1.8%.
DAGLB inh – blocks human DAGLB lipase activity | Q8NCG7 | HEK293T DAGLB membrane lysate, EnzChek fluorogenic substrate | inhibition, % at 5.17 µM | 340,000 compounds, 0.059% hits; in the data active = inhibition above about 34%
Target sequence (Q8NCG7 whole entry, looked up): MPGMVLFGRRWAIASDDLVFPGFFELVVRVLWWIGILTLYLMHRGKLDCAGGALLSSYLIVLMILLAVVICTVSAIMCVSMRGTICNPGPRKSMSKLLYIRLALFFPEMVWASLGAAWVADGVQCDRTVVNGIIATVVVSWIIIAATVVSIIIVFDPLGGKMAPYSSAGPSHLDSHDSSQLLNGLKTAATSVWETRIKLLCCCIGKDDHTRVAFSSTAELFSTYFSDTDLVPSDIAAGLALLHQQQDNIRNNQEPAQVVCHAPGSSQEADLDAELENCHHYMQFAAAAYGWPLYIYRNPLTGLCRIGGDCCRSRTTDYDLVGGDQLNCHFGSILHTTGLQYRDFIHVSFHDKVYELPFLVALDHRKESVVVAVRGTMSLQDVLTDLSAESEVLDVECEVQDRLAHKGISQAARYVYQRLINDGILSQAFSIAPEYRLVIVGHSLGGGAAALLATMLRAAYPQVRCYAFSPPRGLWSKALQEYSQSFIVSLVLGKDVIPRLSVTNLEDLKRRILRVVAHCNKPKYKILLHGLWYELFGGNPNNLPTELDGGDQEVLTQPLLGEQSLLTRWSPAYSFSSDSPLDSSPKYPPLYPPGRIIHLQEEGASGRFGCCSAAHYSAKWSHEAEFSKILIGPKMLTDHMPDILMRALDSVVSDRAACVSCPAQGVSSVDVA
rRNA inh HTS – inhibits bacterial ribosomal RNA function over humanized ribosomes | E. coli WT GFP vs humanized-ribosome RFP mutants, fluorescence, 24 h; stronger effect = lower value; DMSO median 0, no signal -100 | 350,000 compounds, 1.6% hits | GFP signal change (wild-type ribosome), % (no concentration beside the values) | AID 720706;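 active = significant combined selectivity score with lowered wild-type GFP, culture density cut under 30%, mutant RFP and density less affected; inactive = any of these conditions unmet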
MT1-MMP act inh – blocks activation of human MT1-MMP; P50281; HT1080 RFP-PRO-GFP cells, GFP/RFP ratio fluorescence, overnight; percent of plate control window, DMSO zero; GFP/RFP ratio change, % at 20 µM; 360,000 compounds, 0.061% hits;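 active = GFP/RFP ratio change of at least 30% with cell ATP level not reduced by more than half and red fluorescence within 50% of control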
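Read-out: GFP/RFP fluorescence ratio; Test system: RFP-PRO-GFP reporter HT1080 cells; Compound dosing: single-point 20 µM compound, 1% DMSO; Times: overnight compound exposure at 37 °C.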
Cneo AK release – Cryptococcus neoformans lysis via adenylate kinase release | C. neoformans lysis, adenylate kinase release luminescence, 4 h; normalised: neutral wells 0, clomiphene wells 100 | lysis activity, % at 15 µM | 360,000 compounds, 0.2% hits | AID 651654;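 active = mean lysis activity across replicates of at least 80%, whatever share of replicates individually reach that level; inactive = mean lysis activity below 80%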
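Test system: log-phase Cryptococcus neoformans yeast cells; Quantity: yeast cell density of 5 × 10^6 cells/mL; Buffer or medium: YPD; Doses: single compound concentration per well; Timing: 4 h at 37 °C static, read 1 h later; Measured by: AK luminescence; Read-out basis: lysis from increased AK signal; Control set: Clomiphene as positive control.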
iPSC survival up – hiPSC single-cell survival enhancement; AID 602274; survival enhancement, % at 20 µM; ATPlite luminescence; 100% = ROCK inhibitor wells, 0% = DMSO; 360,000 compounds, 0.044% hits; in the data active = survival enhancement above about 18%;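 also: cells exposed to compounds for 16 hours before the ATP read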
SKN-1 inh – C. elegans SKN-1 inhibition | C. elegans VP596 Pgst-4::GFP/RFP ratio, acrylamide-induced, 24 h | inhibition, % at 21.8 µM | 360,000 compounds, 0.49% hits;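 active = interference check ratio from 0.5 to 1.5 plus GFP to RFP signal ratio inhibition reaching or exceeding a fixed threshold, cut at about 30% in these data, passing the limit was not always enough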
Of the large screens only hits and unclear results are named; the others gave an inactive call.

O=C1N[C@@H](Cc2ccccc2)COCc2cnnn2CC[C@@H]1Cc1cccc(F)c1	none (no result: DAGLB inh, MT1-MMP act inh, Cneo AK release, iPSC survival up, SKN-1 inh)
COc1ccc(-c2csc3ncn(-c4ccccc4OC)c(=O)c23)cc1OC	rRNA inh HTS -26.1
C[C@H](CO)N1C[C@H](C)[C@@H](CN(C)CC2CC2)OCCCC[C@H](C)Oc2ccc(NS(=O)(=O)c3ccc(Cl)cc3)cc2C1=O	none (no result: DAGLB inh, MT1-MMP act inh, iPSC survival up, SKN-1 inh)
COc1ccc(S(=O)(=O)N(C)C[C@@H]2OCCCC[C@H](C)Oc3ccc(N(C)C)cc3C(=O)N([C@H](C)CO)C[C@@H]2C)cc1	none (no result: DAGLB inh, MT1-MMP act inh, iPSC survival up, SKN-1 inh)
O=C(NN1C(=O)C2C3C=CC(C4CC34)C2C1=O)c1cccc(Br)c1 (stereo not drawn)	rRNA inh HTS -25.2 (no result: Cneo AK release)
O=C(CC1CC1)N[C@@H]1CC[C@@H](CCNS(=O)(=O)c2ccc(Cl)cc2)O[C@H]1CO	none (no result: DAGLB inh, MT1-MMP act inh, iPSC survival up, SKN-1 inh)
Cc1cc2cc(CNC(=O)c3ccc(S(=O)(=O)N(C)C)cc3)ccc2n1C	SKN-1 inh 44.5
c1ccc2c(c1)OCCc1c-2[nH]c2ccccc12	SKN-1 inh 52
COc1ccc(NC(=O)Nc2ccc3c(c2)CC(=O)N([C@@H](C)CO)C[C@H](C)[C@@H](CN(C)Cc2ccc(C(=O)O)cc2)O3)cc1	none (no result: DAGLB inh, MT1-MMP act inh, iPSC survival up, SKN-1 inh)
COc1ccc(Cc2c(-c3ccco3)nc3c(C)cc(Br)cn23)c(C)c1	SKN-1 inh 48.4 (no result: DAGLB inh, rRNA inh HTS)
CC(C)c1ccc(NC(=S)Nc2ccc3cn[nH]c3c2)cc1	rRNA inh HTS -46
O=S(=O)(c1cccc(F)c1)N1CCC(CO)(Cc2cccc(F)c2)CC1	none (no result: Cneo AK release)
CN(C)CC(=O)Nc1ccc2c(c1)[C@@H]1C[C@H](CC(=O)N3CCCCC3)O[C@@H](CO)[C@@H]1O2	none (no result: DAGLB inh, MT1-MMP act inh, iPSC survival up, SKN-1 inh)
CC(=O)Nc1cccc2c1O[C@@H](CN(C)C)[C@H](C)CN(C)C2=O	none (no result: DAGLB inh, MT1-MMP act inh, Cneo AK release, iPSC survival up, SKN-1 inh)
COCC#Cc1cnc2c(c1)C(=O)N([C@@H](C)CO)C[C@H](C)[C@H](CN(C)C(=O)Nc1ccc(OC)cc1)O2	Cneo AK release 109.0 (no result: DAGLB inh, MT1-MMP act inh, iPSC survival up, SKN-1 inh)
Cn1c(=O)n(C)c2cc(/C=C(/C#N)C(=O)NCc3ccco3)ccc21	SKN-1 inh 97.5 (no result: Cneo AK release)
Cc1cccc(OCCNc2cc(N3CCN(C)CC3)ccc2[N+](=O)[O-])c1	none (no result: rRNA inh HTS)
COc1ccc(CN(C)C[C@@H]2Oc3ccc(NS(=O)(=O)c4c(C)noc4C)cc3CC(=O)N([C@@H](C)CO)C[C@H]2C)cc1	none (no result: DAGLB inh, MT1-MMP act inh, Cneo AK release, iPSC survival up, SKN-1 inh)
CC(C)CCNC(=O)c1onc(CSc2ccc(F)cc2)c1C(=O)NCCC(C)C	iPSC survival up 21
CC1OC(c2ccccc2)OC2COC(c3ccccc3)OC12 (stereo not drawn)	SKN-1 inh 36.1 (no result: rRNA inh HTS, Cneo AK release)
O=C(N/N=C/c1ccc(F)cc1)c1cc(-c2ccc3c(c2)OCO3)n[nH]1	none (no result: rRNA inh HTS)
CNC[C@@H]1OCCCC[C@H](C)Oc2ccc(NC(=O)Nc3ccc(F)cc3)cc2C(=O)N([C@H](C)CO)C[C@H]1C	none (no result: DAGLB inh, MT1-MMP act inh, Cneo AK release, iPSC survival up, SKN-1 inh)
COc1ccc(CNc2cccc3[nH]c(C(F)(F)F)nc23)cc1	none
FC(F)(F)c1ccccc1Cc1c(-c2ccc(Cl)cc2)nc2ccc(Br)cn12	none (no result: DAGLB inh)
O=S(=O)(c1cccs1)N1CCC(CO)(Cc2cccc(F)c2)CC1	rRNA inh HTS -23.0 (no result: Cneo AK release)
NC(=O)C1CCN(C(=O)CN(C2CCCCC2)S(=O)(=O)c2ccc(F)cc2)CC1	rRNA inh HTS -26
C(=N\Nc1nc2ccccc2[nH]1)/c1cccc2cccnc12	rRNA inh HTS -53.3
CCOc1cccc(/C=N/NC(=O)c2cccnc2)c1O	none
O=C(Cn1cnc2ccccc21)c1ccc(Br)cc1	rRNA inh HTS -28
CCCc1ccc(C(=O)N2CCN(c3ccccc3OCC)CC2)cc1	iPSC survival up 22.7
O=[N+]([O-])c1cccnc1N1CCN(c2ccc(F)cc2)CC1	rRNA inh HTS -32.5 (no result: Cneo AK release)
